ChEMBL document CHEMBL1938348, “Novel inhibitors of surface layer processing in Clostridium difficile” (Bioorg Med Chem, 2012)
Active and inactive are the calls of the source. The rule behind the calls is not given here. Where a SMILES comes first, the peptide text is derived from it. The star is where a group is joined. X1 = CCOC(=O)/C=C/[C@H](CO)N*

Columns and labels:
Details in all cases: Clostridioides difficile
[1] = target: T1, Precursor of the S-layer proteins (Clostridium difficile (strain 630)) (UniProt Q183M8); assay: Inhibition of Clostridium difficile 630 S-layer processing of slpA at 100 uM by Western blot analysis
T1 sequence (whole entry): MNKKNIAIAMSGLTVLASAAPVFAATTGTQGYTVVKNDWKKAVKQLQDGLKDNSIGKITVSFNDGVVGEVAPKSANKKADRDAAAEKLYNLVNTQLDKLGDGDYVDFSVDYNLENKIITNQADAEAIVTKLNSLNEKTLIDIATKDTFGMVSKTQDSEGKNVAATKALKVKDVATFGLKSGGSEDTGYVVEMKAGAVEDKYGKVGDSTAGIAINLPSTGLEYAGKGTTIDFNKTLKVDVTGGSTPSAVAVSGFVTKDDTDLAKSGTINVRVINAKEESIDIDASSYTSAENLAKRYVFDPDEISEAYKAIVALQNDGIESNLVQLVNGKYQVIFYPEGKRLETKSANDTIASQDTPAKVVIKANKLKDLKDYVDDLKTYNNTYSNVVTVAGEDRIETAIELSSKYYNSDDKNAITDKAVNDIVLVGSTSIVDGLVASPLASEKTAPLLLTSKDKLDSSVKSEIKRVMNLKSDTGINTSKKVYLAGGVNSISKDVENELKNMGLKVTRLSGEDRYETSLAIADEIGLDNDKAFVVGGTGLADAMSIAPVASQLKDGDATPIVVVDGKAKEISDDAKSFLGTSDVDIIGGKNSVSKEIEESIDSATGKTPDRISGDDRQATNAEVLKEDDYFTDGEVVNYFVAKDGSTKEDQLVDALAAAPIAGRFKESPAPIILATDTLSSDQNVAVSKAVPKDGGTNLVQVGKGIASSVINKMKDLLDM
Outline: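 C. difficile strain 630 grown overnight (16 h), anaerobic, 37 °C, in BHI with compound at 100 µM or DMSO vehicle. Surface layer proteins extracted with 0.2 M glycine–HCl pH 2.2 (30 min, room temperature), run on SDS–PAGE and semi-dry blotted to PVDF. Probed with rabbit anti-LMW SLP (1/200,000), then goat anti-rabbit-HRP (1/2000). Chemiluminescence read-out.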

[2] = target: T2, Cell surface protein (Clostridium difficile (strain 630)) (UniProt Q183M1); assay: Binding affinity to Clostridium difficile 630 higher molecular weight cwp84 by Western blot analysis
T2 sequence (whole entry): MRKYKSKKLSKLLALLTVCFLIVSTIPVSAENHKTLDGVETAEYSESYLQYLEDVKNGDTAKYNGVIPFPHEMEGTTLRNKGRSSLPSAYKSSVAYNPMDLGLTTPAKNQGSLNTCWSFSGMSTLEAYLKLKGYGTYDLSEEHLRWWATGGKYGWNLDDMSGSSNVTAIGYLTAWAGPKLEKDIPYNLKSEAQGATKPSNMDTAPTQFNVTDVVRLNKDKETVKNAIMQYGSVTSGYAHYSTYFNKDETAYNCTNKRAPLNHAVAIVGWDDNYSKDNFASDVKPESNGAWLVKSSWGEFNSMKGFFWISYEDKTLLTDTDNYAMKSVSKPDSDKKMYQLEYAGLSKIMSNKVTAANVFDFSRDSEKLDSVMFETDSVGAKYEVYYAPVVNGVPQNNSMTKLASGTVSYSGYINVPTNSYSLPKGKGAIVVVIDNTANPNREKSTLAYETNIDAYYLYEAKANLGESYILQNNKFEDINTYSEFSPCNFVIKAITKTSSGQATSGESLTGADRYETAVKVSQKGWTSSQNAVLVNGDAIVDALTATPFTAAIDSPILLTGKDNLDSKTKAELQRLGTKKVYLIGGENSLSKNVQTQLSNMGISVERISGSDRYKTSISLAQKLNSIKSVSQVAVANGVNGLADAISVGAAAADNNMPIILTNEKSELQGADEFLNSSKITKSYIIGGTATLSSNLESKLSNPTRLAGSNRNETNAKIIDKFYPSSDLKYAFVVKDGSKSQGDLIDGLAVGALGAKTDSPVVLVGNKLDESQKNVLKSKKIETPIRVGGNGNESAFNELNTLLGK

[3] = target: T2, Cell surface protein (Clostridium difficile (strain 630)); assay: Binding affinity to Clostridium difficile 630 cwp84 at 74 kDa by Western blot analysis
[4] = target: T2, Cell surface protein (Clostridium difficile (strain 630)); assay: Binding affinity to Clostridium difficile 630 cwp84 at lower band by Western blot analysis

Compound | inhibition [1] | Activity [2] | Activity [3] | Activity [4]
N=C(N)NCCC[C@H](NC(=O)CCl)C(=O)NCCOCCOCCOCCNC(=O)CCCC[C@@H]1SC[C@@H]2NC(=O)N[C@@H]21 | Active | – | – | –
CC(C)C[C@H](NC(=O)CF)C(=O)N[C@@H](CCCNC(=N)N)C(=O)NCCOCCOCCOCCNC(=O)CCCC[C@@H]1SC[C@@H]2NC(=O)N[C@@H]21 | inactive | – | – | –
O=C(CCCC[C@@H]1SC[C@@H]2NC(=O)N[C@@H]21)NCCOCCOCCOCCNC(=O)[C@H](CO)NC(=O)CCl | Active | – | – | –
CCOC(=O)/C=C/[C@H](CO)NC(=O)[C@H](CCCCN)NC(=O)[C@@H](NC(=O)[C@H](CCC(=O)O)NC(=O)[C@H](CC(C)C)NC(C)=O)[C@@H](C)O (Ac-LETK-X1) | Active | – | – | –
N=C(N)NCCC[C@H](NC(=O)CF)C(=O)NCCOCCOCCOCCNC(=O)CCCC[C@@H]1SC[C@@H]2NC(=O)N[C@@H]21 | inactive | – | – | –
CCOC(=O)/C=C/C(=O)N[C@@H](C)C(=O)NCCOCCOCCOCCNC(=O)CCCC[C@@H]1SC[C@@H]2NC(=O)N[C@@H]21 | inactive | – | – | –
C[C@H](NC(=O)CF)C(=O)NCCOCCOCCOCCNC(=O)CCCC[C@@H]1SC[C@@H]2NC(=O)N[C@@H]21 | inactive | – | – | –
C[C@H](NC(=O)CCl)C(=O)NCCOCCOCCOCCNC(=O)CCCC[C@@H]1SC[C@@H]2NC(=O)N[C@@H]21 | Active | – | – | –
O=C(CCCC[C@@H]1SC[C@@H]2NC(=O)N[C@@H]21)NCCOCCOCCOCCNC(=O)[C@H](CO)NC(=O)CF | inactive | – | – | –

Next, values leading:

inhibition [1] | Activity [2] | Activity [3] | Activity [4] | Compound
Active | Active | Active | – | CC(C)C[C@H](NC(=O)CCl)C(=O)N[C@@H](CCCNC(=N)N)C(=O)NCCOCCOCCOCCNC(=O)CCCC[C@@H]1SC[C@@H]2NC(=O)N[C@@H]21
inactive | – | – | – | CCOC(=O)/C=C/C(=O)N[C@@H](CC(C)C)C(=O)N[C@@H](CCCNC(=N)N)C(=O)NCCOCCOCCOCCNC(=O)CCCC[C@@H]1SC[C@@H]2NC(=O)N[C@@H]21
inactive | – | – | – | CCOC(=O)/C=C/C(=O)N[C@@H](CO)C(=O)NCCOCCOCCOCCNC(=O)CCCC[C@@H]1SC[C@@H]2NC(=O)N[C@@H]21
Active | inactive | – | Active | CCOC(=O)/C=C/[C@H](CO)NC(=O)[C@H](CC(C)C)NC(=O)[C@H](CCCCNC(=O)CCCC[C@@H]1SC[C@@H]2NC(=O)N[C@@H]21)NC(C)=O
Active | inactive | – | Active | CCOC(=O)/C=C/[C@H](CO)NC(=O)[C@H](Cc1ccc(O)cc1)NC(=O)[C@H](CCCCNC(=O)CCCC[C@@H]1SC[C@@H]2NC(=O)N[C@@H]21)NC(C)=O
inactive | – | – | – | CCOC(=O)/C=C/C(=O)N[C@@H](CCCNC(=N)N)C(=O)NCCOCCOCCOCCNC(=O)CCCC[C@@H]1SC[C@@H]2NC(=O)N[C@@H]21
